The nature of data set [1]: Mutagenicity in Salmonella typhimurium TA1537 at 5 to 100 uM incubated for 96 hrs in presence of rat liver S9 fraction by Ames fluctuation assay. It counts as toxicity, subcellular. To be noted: salmonella enterica subsp. enterica serovar typhimurium, s9, 96 h, dose 5-100 µM. In a few lines: (§1)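 Fluctuation format in 384-well plates at 37 °C for 96 h. Tested at 5, 10, 50 and 100 μM, 48 replicates per concentration, with and without rat liver S9. Revertant wells counted when OD430/OD570 > 1.0, compared with control by one-tailed Fisher's exact test. Parallel bacterial cytotoxicity test (OD650) at 0.6–100 μM, with growth below 60% of control flagged as cytotoxic.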
(In general: The Ames test uses bacterial strains that need an amino acid and regain growth without it when mutated back.)

Data set [2] is described as follows: Mutagenicity in Salmonella typhimurium TA98 at 5 to 100 uM incubated for 96 hrs by Ames fluctuation assay. It is filed as toxicity. To be noted: salmonella enterica subsp. enterica serovar typhimurium, dose 5-100 µM. The essentials: as §1
The nature of data set [3]: Mutagenicity in Salmonella typhimurium TA1535 at 5 to 100 uM incubated for 96 hrs in presence of rat liver S9 fraction by Ames fluctuation assay. It counts as toxicity, subcellular. To be noted: salmonella enterica subsp. enterica serovar typhimurium, s9, 96 h, dose 5-100 µM. The essentials: as §1
Data set [4] is described as follows: Mutagenicity in Salmonella typhimurium TA100 at 5 to 100 uM incubated for 96 hrs in presence of rat liver S9 fraction by Ames fluctuation assay. It counts as toxicity, subcellular. To be noted: salmonella enterica subsp. enterica serovar typhimurium, s9, 96 h, dose 5-100 µM. The essentials:
as §1

Data set [5] can be described thus: Mutagenicity in Salmonella typhimurium TA100 at 5 to 100 uM incubated for 96 hrs by Ames fluctuation assay. It counts as toxicity. The following applies: salmonella enterica subsp. enterica serovar typhimurium, dose 5-100 µM. In a few lines: as §1
A short description of data set [6]: Mutagenicity in Salmonella typhimurium TA1535 at 5 to 100 uM incubated for 96 hrs by Ames fluctuation assay. The following applies: salmonella enterica subsp. enterica serovar typhimurium, dose 5-100 µM. It is filed as toxicity. In a few lines:
as §1

The nature of data set [7]: Toxicity in Sprague-Dawley rat assessed as at 5 mg/kg, po. The following applies: in vivo.
The nature of data set [8]: Toxicity in Sprague-Dawley rat assessed as at 1 mg/kg, iv. The following applies: in vivo.
Data set [9] is described as follows: Mutagenicity in Salmonella typhimurium TA98 at 5 to 100 uM incubated for 96 hrs in presence of rat liver S9 fraction by Ames fluctuation assay. It counts as toxicity, subcellular. The following applies: salmonella enterica subsp. enterica serovar typhimurium, s9, 96 h, dose 5-100 µM. The essentials: as §1
Data set [10] in a line: Mutagenicity in Salmonella typhimurium TA1537 at 5 to 100 uM incubated for 96 hrs by Ames fluctuation assay. The following applies: salmonella enterica subsp. enterica serovar typhimurium, dose 5-100 µM. It is filed as toxicity. In a few lines: as §1
Data set [11] is described as follows: Unbound brain-to-plasma concentration ratio in Han Wistar rat at 10 mg/kg,po and measured after 16 hrs by LC-MS/MS analysis. It counts as ADME, organism-based. The following applies: read-out: K(p,uu,brain).
Data set [12] can be described thus: Dissociation constant, pKa of compound by pH-metric titration method. It counts as physicochemical.
Data set [13] can be described thus: Mutagenicity in Salmonella typhimurium TA1537 at 5 to 50 uM incubated for 96 hrs in presence of rat liver S9 fraction by Ames fluctuation assay. It is filed as toxicity, subcellular. To be noted: salmonella enterica subsp. enterica serovar typhimurium, s9, 96 h, dose 5-50 µM. In a few lines:
as §1

The test system of another data set is HCC827. Description: Antitumor activity against human luciferase tagged HCC827 cells xenografted in intracranial PDX BALB/c mouse model assessed as tumor regression at 10 mg/kg,po BID for 21 days by Bioluminescence imaging analysis. It counts as functional, organism-based. The following applies: time 21.0 day. In a few lines:
(§2)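 Female BALB/c nude mice given 3 × 10^5 HCC827-luc cells in 2 μL RPMI1640 into the right forebrain under anesthesia. Randomized on day 20 after inoculation, n = 10 per group. Dosed PO b.i.d. at 12 h intervals for 21 days in 1% methylcellulose, with vehicle control. Biweekly IVIS imaging 10 min after IP D-luciferin, plus biweekly body weight. Day-21 means compared by unpaired two-tailed t-test.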
In general terms: In xenograft studies the graft and the host belong to different species.

Data set [14] in a line: Toxicity in intracranial PDX BALB/c mouse model xenografted with human luciferase tagged HCC827 cells assessed as adverse clinical effects at 10 mg/kg,po BID for 21 days. The following applies: in vivo, 504 h, time 21 day. It counts as organism-based. The essentials:
as §2

Data set [15] is described as follows: AUC (0 to infinity) in BALB/c mouse at 30 mg/kg, po and measured upto 24 hrs by LC-MS/MS analysis. It is filed as ADME, organism-based. To be noted: in vivo. Further details: dose 30 mg/kg, time < 24 hrs, route po. The essentials: (§3)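 Female BALB/c nude mice or male Sprague-Dawley rats, 6–8 weeks old, n = 3 per route. IV by tail vein in DMSO:10% captisol in saline 1:99. PO by gavage in 1% methylcellulose. […] Assayed by LC-MS/MS, non-compartmental PK, mean ± SD.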

The nature of data set [16]: AUC (0 to infinity) in BALB/c mouse at 3 mg/kg, iv and measured upto 24 hrs by LC-MS/MS analysis. It is filed as ADME, organism-based. Further details: dose 3 mg/kg, time < 24 hrs, route iv. To be noted: in vivo. In a few lines: as §3
Data set [17] in a line: Mutagenicity in Salmonella typhimurium TA1535 at 5 to 50 uM incubated for 96 hrs by Ames fluctuation assay. It counts as toxicity. The following applies: salmonella enterica subsp. enterica serovar typhimurium, dose 5-50 µM. The essentials:
as §1

The nature of data set [18]: Mutagenicity in Salmonella typhimurium TA1535 at 5 to 50 uM incubated for 96 hrs in presence of rat liver S9 fraction by Ames fluctuation assay. It is filed as toxicity, subcellular. The following applies: salmonella enterica subsp. enterica serovar typhimurium, s9, 96 h, dose 5-50 µM. In a few lines:
as §1

Data set [19] can be described thus: Mutagenicity in Salmonella typhimurium TA100 at 5 to 50 uM incubated for 96 hrs in presence of rat liver S9 fraction by Ames fluctuation assay. It counts as toxicity, subcellular. To be noted: salmonella enterica subsp. enterica serovar typhimurium, s9, 96 h, dose 5-50 µM. In a few lines:
as §1

Data set [20] can be described thus: Genotoxicity in Chinese hamster CHO-K1 cells at 8 to 1000 uM incubated for 24 hrs by micronucleus test. To be noted: cho-k1, 24 h, dose 8-1000 µM. It is filed as toxicity, cell-based, Cricetulus griseus. The essentials: (§4)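 CHO-K1 cells, 96-well format, exposed to 8–1000 μM for either 4 h at 37 °C with rat liver S9 or 24 h at 37 °C without S9. Micronuclei detected by high-content fluorescence imaging. Positive controls were cyclophosphamide 7.2 μM and mitomycin C 0.3 μM. One-tailed two-sample equal-variance t-test.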

Data set [21] is described as follows: Mutagenicity in Salmonella typhimurium TA98 at 5 to 50 uM incubated for 96 hrs by Ames fluctuation assay. It counts as toxicity. To be noted: salmonella enterica subsp. enterica serovar typhimurium, dose 5-50 µM. In a few lines: as §1
Data set [22] is described as follows: Metabolic stability in human hepatocytes assessed as metabolite formation at 10 uM incubated for 4 hrs by UHPLC-MS/MS analysis. It counts as ADME, cell-based, Hepatocyte. In a few lines: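 Human hepatocytes at 1.0 × 10^6 cells/mL incubated with compound at 10 μM for 0, 120 and 240 min at 37 °C. Quenched with 2 volumes of acetonitrile, centrifuged at 16,000g for 15 min, and supernatant analyzed by UHPLC-MS/MS.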

Data set [23] in a line: Genotoxicity in Chinese hamster CHO-K1 cells at 8 to 1000 uM incubated for 4 hrs in presence of rat liver S9 fraction by micronucleus test. It is filed as toxicity, subcellular, Cricetulus griseus. To be noted: s9, 4 h, dose 8-1000 µM. In a few lines:
as §4

Data set [24] in a line: Toxicity in intracranial PDX BALB/c mouse model xenografted with human luciferase tagged HCC827 cells assessed as body weight loss at 10 mg/kg,po BID for 21 days. To be noted: in vivo, 504 h, time 21 day. It counts as organism-based. The essentials:
as §2

Data set [25] can be described thus: Mutagenicity in Salmonella typhimurium TA1537 at 5 to 50 uM incubated for 96 hrs by Ames fluctuation assay. It is filed as toxicity. The following applies: salmonella enterica subsp. enterica serovar typhimurium, dose 5-50 µM. The essentials: as §1
Data set [26] can be described thus: AUC (0 to infinity) in Sprague-Dawley rat at 2 mg/kg, iv and measured upto 24 hrs by LC-MS/MS analysis. It is filed as ADME, organism-based. Set-up: dose 2 mg/kg, time < 24 hrs, route iv. To be noted: in vivo. The essentials:
as §3

The nature of data set [27]: Mutagenicity in Salmonella typhimurium TA100 at 5 to 50 uM incubated for 96 hrs by Ames fluctuation assay. It is filed as toxicity. The following applies: salmonella enterica subsp. enterica serovar typhimurium, dose 5-50 µM. In a few lines:
as §1

Data set [28] is described as follows: Mutagenicity in Salmonella typhimurium TA98 at 5 to 50 uM incubated for 96 hrs in presence of rat liver S9 fraction by Ames fluctuation assay. It is filed as toxicity, subcellular. To be noted: salmonella enterica subsp. enterica serovar typhimurium, s9, 96 h, dose 5-50 µM. The essentials: as §1

Usually pKa stands for the negative logarithm of the acid dissociation constant. Read a high pKa as a weaker acid or stronger base. For orientation: AUC(0-inf) means total exposure, with the tail of the curve extrapolated. High values mean more exposure, low ones less exposure. As a reminder, the AUC is concentration integrated over time. Read a high AUC as high exposure.

Activity calls are given as the source filed them. The calls are words filed in the database; no cut-off is given here.

Take `COc1cc2ncnc(Nc3cccc(Cl)c3F)c2cc1OCCON1CCOCC1`: the Activity result in data set [1], in data set [2], in data set [3], in data set [4], in data set [5] and in data set [6] was “Non-Toxic” throughout. Further, the Activity entry in data set [7], in data set [8], in [9] and in data set [10] was “Non-Toxic” each time.
In the case of `COc1cc2ncnc(Nc3ccc(F)c(Cl)c3)c2cc1OCCCN1CCOCC1` [GEFITINIB], the Activity result in data set [1], in [2], in [3], in data set [4], in data set [5] and in data set [6] was “Non-Toxic” in each case. Further, the Activity entry in data set [9] and in data set [10] was “Non-Toxic” in each case. The Kp uu at 16 h in [11] came to 0.009.
As to `COc1cc2ncnc(Nc3ccc(F)c(Cl)c3)c2cc1OCCON1CCOCC1`, the Activity entry in [1], in data set [2], in data set [3], in data set [4], in [5] and in [6] was “Non-Toxic” each time. The Activity entry in [9] and in data set [10] was “Non-Toxic” in each case.
For the compound `NO` [HYDROXYAMINE], the pKa in [12] stood at 5.9.
In the case of `COc1cc2ncnc(Nc3cccc(Cl)c3F)c2cc1OCCON1CCN(C)CC1`, the Activity entry in data set [13], in data set [14], in data set [17], in data set [18], in data set [19] and in data set [20] was “Non-Toxic” in each case. The Activity entry in [21], in [23], in data set [24], in data set [25], in data set [27] and in data set [28] was “Non-Toxic” each time. The outcome in the data set on HCC827 was Active. The AUC(0-inf) in data set [15] is 5.29 µM·h; in [26], 0.61 µM·h. Further, the AUC in data set [16] amounted to 0.866 µM·h. The Drug metabolism in data set [22] was less than 5%.

The values above are taken from ChEMBL document CHEMBL5390273, “Discovery of a Hydroxylamine-Based Brain-Penetrant EGFR Inhibitor for Metastatic Non-Small-Cell Lung Cancer” (J Med Chem, 2023).
